Measured values collected from several papers.
Compare with care: the assays were run in different laboratories.
CTSL: Procathepsin L (CTSL, Homo sapiens, UniProt P07711)
PRKAA1: 5'-AMP-activated protein kinase catalytic subunit alpha-1 (PRKAA1, Homo sapiens, UniProt Q13131)
XDH: Xanthine dehydrogenase/oxidase (XDH, Bos taurus, UniProt P80457)

| SMILES | target | test | conditions | inhibition [%] |
| --- | --- | --- | --- | --- |
| CN(C(=O)[C@H](Cc1ccccc1)NC(=O)[C@@H](NC(=O)OCc1ccccc1)C(C)(C)C)N(C#N)CCC(N)=O | CTSL | enzyme activity, inhibitor | 50 µM | 99 |
| Cn1cc(-c2cc(F)cc(N3CCn4c(cc5c4CCCC5)C3=O)c2CO)cc(Nc2ccc(N3CCN(C4COC4)CC3)cn2)c1=O | Sphingosine kinase 2 (SPHK2, Homo sapiens, UniProt Q9NRA0) | enzyme activity, inhibitor | 0.1 µM | -10 |
| CC[C@H](NC(=O)OCc1ccccc1)C(=O)N[C@H](C(=O)N[C@@H](Cc1ccccc1)C(=O)N(C)N(C#N)CCC(N)=O)C(C)(C)C | CTSL | enzyme activity, inhibitor | 50 µM | 99 |
| Cn1cc(-c2cccc(N3CCc4c(sc5c4CC(C)(C)C5)C3=O)c2CO)cc(Nc2ccncn2)c1=O | PRKAA1 | enzyme activity, inhibitor | 1 µM | 1 |
| CN(C)C(=O)COC(=O)Cc1ccc(OC(=O)c2ccc(NC(=N)N)cc2)cc1 | CTSL | enzyme activity, inhibitor | 10 µM | 2 |
| NC(=O)Cc1ccccc1 | XDH | enzyme activity, inhibitor, absorbance | 200 µg/mL | 17.1 |
| CC[C@H](NC(=O)OCc1ccccc1)C(=O)N[C@H](C(=O)N[C@@H](CC(C)C)C(=O)N(C)N(C#N)CCC(N)=O)C(C)(C)C | CTSL | enzyme activity, inhibitor | 50 µM | 100 |
| COc1cc(Nc2ncc(F)c(Nc3ccc4c(n3)NC(=O)C(C)(C)O4)n2)cc(OC)c1OC | PRKAA1 | binding, competition with immobilised ligand | 10 µM | 74 |
| CC(C)Cn1cnc2c(N)nc3ccccc3c21 | Alpha-1B adrenergic receptor (Adra1b, Rattus norvegicus, UniProt P15823) | ligand displacement, radioligand | 10 µM | 40 |
| CC(C)C[C@H](NC(=O)[C@H]1O[C@@H]1C(=O)O)C(=O)NCCCCN=C(N)N | CTSL | enzyme activity, inhibitor | 5 nM | 39 |
| c1ccc(C(NCCNC(c2ccccc2)c2ccccc2)c2ccccc2)cc1 | XDH | enzyme activity, inhibitor | 10 µM | 5 |
| C#Cc1n[nH]c2c(-c3cn([C@@H](C)c4ccccn4)c(=O)[nH]c3=O)cc(F)cc12 | Phosphatidylinositol 4-kinase beta (PI4KB, Homo sapiens, UniProt Q9UBF8) | enzyme activity, inhibitor | 0.1 µM | 9.3 |
